# OX1R antag-1: antagonists of human orexin 1 receptor (OX1R); OX1R-expressing cells, FRET antagonist read-out; actives 1.8% (n = 330,000); O43613; inhibition, % at 6.6 µM; in the data active = inhibition mostly above about 38%, no sharp cut-off; inactive = mostly below about 40%
# OX1R antag-2: antagonists of human orexin 1 receptor. O43613. CHO/OX1R cells, Fluo-8 calcium fluorescence, orexin A. inhibition, % at 5 µM. actives 0.43% (n = 330,000);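 active = inhibition above its plate's threshold, mean inhibition of all tested compounds on the plate plus 3 SD, cut at about 37% in these data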
# GalR3 antag: human GalR3 antagonism; AID 651719; actives 0.44% (n = 360,000); inhibition, % at 3 µM; HEK293 GalR3-CNG cAMP membrane potential fluorescence; galR3 body fused to GalR1 C-terminus; O60755;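 active = inhibition above the screen-wide average plus 3 SD, cut at about 13% in these data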;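 also: forskolin and galanin both at EC90 stimulate the cells; cAMP rise reported by CNG channel membrane potential dye signal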
# Target sequence (O60755 1-299 limits assumed): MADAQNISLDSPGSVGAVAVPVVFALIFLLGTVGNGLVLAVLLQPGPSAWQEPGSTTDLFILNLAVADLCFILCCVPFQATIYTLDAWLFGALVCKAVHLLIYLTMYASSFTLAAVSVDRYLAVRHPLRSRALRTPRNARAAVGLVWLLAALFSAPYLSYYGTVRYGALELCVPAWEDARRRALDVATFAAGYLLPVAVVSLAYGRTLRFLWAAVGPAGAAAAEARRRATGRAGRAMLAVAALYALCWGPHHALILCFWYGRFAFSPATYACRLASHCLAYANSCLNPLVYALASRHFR
# CHO parental Ca: counter-screen: ATP calcium response change in parental CHO cells | parental CHO-K1, ATP-induced calcium, Fluo-8 fluorescence | AID 463079 | inhibition, % at 5.6 µM | actives 0.63% (n = 330,000);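 active = inhibition above that plate's mean sample inhibition plus 3 SD, cut at about 26% in these data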
#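 Test system: untransfected parental CHO cell line. Compound: one dose, 5.6 µM nominal. Detection: intracellular calcium via Fluo-8 no-wash fluorescent dye. Measure: % inhibition. Benchmarks: ATP-challenged DMSO wells low, unchallenged DMSO wells high.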
# GPR7 antag: blocks human GPR7 receptor signaling | actives 1.1% (n = 290,000) | P48145 | AID 1861 | inhibition, % at 4.4 µM | GPR7-expressing cells, fluorescence antagonist assay; in the data active = inhibition above about 16%, passing the limit was not always enough;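 also: cells stimulated with the agonist NPW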
# Target sequence (P48145 whole entry, looked up): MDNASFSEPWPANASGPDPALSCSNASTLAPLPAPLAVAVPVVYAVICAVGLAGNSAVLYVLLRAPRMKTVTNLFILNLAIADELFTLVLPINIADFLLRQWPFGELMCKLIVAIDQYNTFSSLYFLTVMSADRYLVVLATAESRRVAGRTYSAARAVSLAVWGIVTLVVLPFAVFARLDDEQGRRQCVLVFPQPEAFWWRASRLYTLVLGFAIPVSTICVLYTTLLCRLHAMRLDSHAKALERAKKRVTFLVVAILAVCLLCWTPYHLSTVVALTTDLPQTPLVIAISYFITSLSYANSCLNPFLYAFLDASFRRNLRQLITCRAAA
# OX1R HTRF confirm: confirmation of human orexin 1 receptor antagonists, HTRF format; shares compounds with OX1R antag-1; OX1R-expressing cells, HTRF antagonist assay; inhibition, % at 6.6 µM; actives 49% (n = 1,800); in the data active = inhibition above about 55%;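 also: CHO cells expressing OX1R stimulated with orexin A at about EC80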
# CHO-K1 HTRF: counter-screen: parental CHO-K1 HTRF response; shares compounds with OX1R antag-1; parental CHO-K1 cells, HTRF counterscreen; inhibition, % at 6.6 µM; actives 48% (n = 1,800); AID 493232; in the data active = inhibition above about 17%
# Hits are given with their value; i = inactive; nt = no result shown. Rows were chosen to be rich in hits. Some 3.1% of all compounds tested hit in one or more screens of this group.
SMILES,OX1R antag-1,OX1R antag-2,GalR3 antag,CHO parental Ca,GPR7 antag,OX1R HTRF confirm,CHO-K1 HTRF
CCN(CC)S(=O)(=O)c1ccc(Cl)c(NC(=O)CSc2cccc[n+]2[O-])c1,i,i,i,i,i,nt,nt
CCCSc1cc(NCCOC(C)=O)c([N+](=O)[O-])c2nonc12,82,i,i,i,i,i,61
COc1cccc(OCC(O)CN2CCC(CN3C(=O)c4cccc5cccc(c45)C3=O)CC2)c1 (centres undefined),i,i,i,i,i,nt,nt
COc1ccc2cc3cc(C(=O)NCCCN4CCOCC4)oc3nc2c1,135,i,i,i,i,56,35
Cc1ccc(NS(=O)(=O)c2cccc(C(=O)N3CCN(c4ncccn4)CC3)c2)cc1,i,i,i,i,nt,nt,nt
O=C(N/N=C/c1ccc([N+](=O)[O-])s1)c1ccccc1,107.3,i,i,i,i,i,51.8
COc1cccc(C=C2SC(=S)NC2=O)c1,nt,nt,i,nt,nt,nt,nt
CCOC(=O)c1ccc(CNCc2ccccc2)cc1,79.9,i,i,i,i,i,i
Cc1ccccc1S(=O)(=O)Oc1ccc2ccc(O)cc2c1,i,i,i,i,i,nt,nt
COC(=O)/C=c1/s/c(=C(\C#N)C(=O)NCc2ccco2)n(-c2ccccc2)c1=O,i,i,i,i,i,nt,nt
CCN1CCN(CCCNC(=O)c2cc3cc4ccc(OC)cc4nc3o2)CC1,104,i,nt,i,i,i,41
N=c1c2ccccc2nc2n1CCCCC2,nt,nt,i,nt,nt,nt,nt
Cc1ccc(CNC(=O)CN(C(=O)C2(C)CC(=O)N=C3C=CC=CN32)c2cccc(C)c2C)cc1 (centres undefined),i,i,i,i,i,nt,nt
C=CCn1c(SC(C)C(=O)NCC2CCCO2)nnc1-c1ccc(OC)cc1 (centres undefined),i,i,i,i,nt,nt,nt
O=c1[nH]c2cc3c(cc2cc1CN(Cc1cccs1)Cc1nnnn1Cc1ccco1)OCCO3,102.7,i,i,i,i,i,i
CC(C)CC(Nc1ncnc2scc(-c3ccccc3)c12)C(=O)O (centres undefined),i,i,i,i,i,nt,nt
N#CC1=C(N)Oc2c(oc(CO)cc2=O)C1c1cccs1 (centres undefined),77,i,i,i,i,i,22
Cc1nsc(N)c1C(=O)O,i,i,i,i,i,nt,nt
Cc1c(Nc2nc3ccccc3nc2NS(=O)(=O)c2cccc(Cl)c2)c(=O)n(-c2ccccc2)n1C,i,i,i,i,i,nt,nt
c1ccc2c(-c3nc4ncccc4o3)cccc2c1,90.5,i,i,i,i,88.8,i
CCC(=O)N(C)/C=C1\Sc2ccccc2C1=O,i,i,i,i,i,nt,nt
CNC(=O)COC(=O)CNC(=O)c1cc(Cl)cc([N+](=O)[O-])c1,89.0,i,i,i,i,i,49.0
Cc1noc(C)c1CS(=O)(=O)c1ccc([N+](=O)[O-])cc1,106.7,i,i,i,i,57.5,58.2
O=C1OCc2cccc([N+](=O)[O-])c21,79.5,i,i,i,i,i,33.0
COC(=O)c1cc(C(=O)N2CCN(c3cccc(Cl)c3)CC2)cc([N+](=O)[O-])c1,i,i,i,i,i,nt,nt
SMILES,OX1R antag-1,OX1R antag-2,GalR3 antag,CHO parental Ca,GPR7 antag,OX1R HTRF confirm,CHO-K1 HTRF
Cc1nnc(SCC(=O)Nc2sc3c(c2C#N)CCCC3)[nH]c1=O,i,i,i,i,i,nt,nt
COc1cc(SC)ccc1C(=O)Nc1ccc2ncccc2c1,89.8,i,i,i,i,85.9,i
CN(C)c1ccc(-c2nnc(-c3cccs3)o2)cc1,83.6,i,i,i,i,87.9,i
C/C(=N\NC(=O)c1cc(C(C)(C)C)[nH]n1)C12CC3CC(CC(C3)C1)C2,i,i,i,i,i,nt,nt
C/C(=N/NC(=O)CN1CCN(Cc2ccccc2)CC1)c1ccc([N+](=O)[O-])cc1,77,i,i,i,i,i,29
Cc1cc(C)n2[nH]c(=O)c(N=Nc3ccc(S(N)(=O)=O)cc3)c2n1,87.7,i,i,i,i,57.1,85.1
COc1ccccc1OCCCOc1ccc(/C=C2\SC(=O)NC2=O)cc1OC,78,i,i,i,i,70,i
O=C(OCCOCCOC(=O)Oc1ccccc1)Oc1ccccc1,nt,nt,i,nt,nt,nt,nt
CC(C)(C)OC(=O)N1CCN(Cc2ccc(F)c(B(O)O)c2)CC1,nt,nt,i,nt,nt,nt,nt
O=c1oc2ccccc2cc1-c1cn2ccccc2n1,95,i,i,i,i,72,20
Cc1ccc(N=Nc2c(=O)[nH]n3c(C)cc(C)nc23)cc1,173.9,i,i,i,i,i,80.0
COc1ccc(C2/C=C\CN3CCC[C@H]3C(=O)N2Cc2ccc(F)cc2)cc1 (some centres undefined),i,i,i,i,nt,nt,nt
O=C(NNC(=O)c1ccc([N+](=O)[O-])cc1Cl)c1ccncc1,103,i,i,i,i,i,44
Cc1ccc(-n2[nH]c(C)c(C=Nc3ccc(Br)cn3)c2=O)cc1,i,i,i,i,i,nt,nt
Cc1cc(N2CCOCC2)nc2ccc(NC(=O)CCC(=O)N3CCN(c4cccc(C(F)(F)F)c4)CC3)cc12,i,i,i,i,i,nt,nt
CC(C)(C)c1ccc(S(=O)(=O)NCC2CCCO2)cc1 (centres undefined),i,i,i,i,i,nt,nt
COc1cccc(C2c3c(-c4cc(Cl)c(C)cc4O)n[nH]c3C(=O)N2Cc2cccnc2)c1 (centres undefined),i,i,i,i,i,nt,nt
COc1ccc(-c2cc3nc(-c4ccccc4)cc(N4CCN(C(=O)c5ccoc5)CC4)n3n2)cc1,nt,nt,i,nt,nt,nt,nt
COc1ccc(-n2nc(C(=O)NCC(=O)NCCCN3CCOCC3)c3ccccc3c2=O)cc1OC,i,i,i,i,i,nt,nt
N#C/C(=N\Nc1ccc(Cl)cc1)C(=N)N1CCCCC1,77,i,i,i,i,i,i
COC(=O)c1c(NC(=O)c2ccco2)sc2c1C(C(=O)OC)CC2 (centres undefined),80.2,i,i,i,i,62.1,i
CCOc1cc(OCC)cc(C(=O)N2CCC[C@@H]2C(=O)N2CCC[C@@H]2C(=O)NCc2cccc(OC)c2)c1,nt,nt,i,nt,nt,nt,nt
CC(C)(O)[C@@H]1CC[C@@](C)(C2CC[C@]3(C)C2[C@H](O)CC2[C@@]4(C)CC[C@H](O)C(C)(C)C4[C@@H](O[C@H]4O[C@@H](CO)[C@H](O)[C@@H](O)[C@@H]4O[C@@H]4O[C@H](CO)[C@@H](O)[C@H](O)[C@H]4O)C[C@]23C)O1 (stereo in doubt),i,i,i,i,nt,nt,nt
Nc1ccccc1NC(=O)CCn1c(=S)[nH]c2ccccc2c1=O,i,i,i,i,i,nt,nt
CCOc1ccc(NC(=O)c2ccc(OCC3CCCO3)cc2)cc1S(=O)(=O)N(CC)CC (centres undefined),i,i,i,i,nt,nt,nt
Cc1c(=O)n(OCc2ccccc2)c2ccccc2[n+]1[O-],103.3,i,i,i,i,i,24.9
OC(c1ccccc1)c1ccccc1CN1CCCNC1=S (centres undefined),nt,nt,i,nt,nt,nt,nt
CCCCOc1ccc(-c2nnc(-c3cc[n+](C)cc3)o2)cc1,102,i,i,i,i,88,74
O=c1[nH]cnc2ccccc12,i,i,i,i,i,nt,nt
CCOc1cc(NCCN2CCOCC2)c([N+](=O)[O-])cc1OCC,91.0,i,i,i,i,i,48.7
